Assay outcomes from PubChem.
KCNK9 block = human KCNK9 channel inhibition; HEK293 KCNK9, FluxOR thallium flux fluorescence; active compounds read low; 310,000 compounds, 1.2% hits; B-score at 10 µM;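 active = ratio B-score over 3 SD below the library mean, with starting fluorescence within 5 SD of its mean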;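 note: negative B-score means less thallium flux so channel inhibition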
KCNQ1 inh = inhibitors of human KCNQ1 potassium channel. AID 2642. P51787. 310,000 compounds, 1.3% hits. CHO-K1 KCNQ1, FluxOR thallium flux fluorescence; active compounds read high. B-score at 10 µM;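 active = compounds whose thallium flux B-score, printed positive for inhibition, exceeds three library SD while starting fluorescence stays within three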;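 note: channel opened by potassium depolarization with thallium stimulus after 20 min compound exposure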
KCNK3 inh = human KCNK3 channel inhibition, primary screen; O14649; B-score at 10 µM; 340,000 compounds, 0.84% hits; CHO-KCNK3 thallium flux, FluxOR fluorescence; active compounds read low; AID 602410;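 active = B-score under library mean minus 4 SD, starting fluorescence ratio at most library mean plus 5 SD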;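 note: more negative B-score means stronger inhibition of thallium flux through KCNK3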
KCNQ1 pot = human KCNQ1 channel potentiation or activation | P51787 | CHO-K1 KCNQ1, thallium flux FluxOR fluorescence; active compounds read high | B-score at 10 µM | 310,000 compounds, 0.35% hits | AID 2648;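 active = fluorescence ratio B-score, a plate-corrected score, at least three library SD, with initial intensity B-score within 5 SD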
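assay system = CHO-K1 cells stably expressing KCNQ1 | medium = assay buffer, equal DMSO in all wells | timing = 37 °C overnight plating, 90-min dark dye load, 20-min compound pretreatment | measured by = kinetic FluxOR thallium fluorescence, 10-s 1-Hz baseline, 110-s post-stimulus read | measure = fluorescence change relative to baseline, converted to B score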
hERG rescue = shields human hERG channel from block by proarrhythmic agents; activation (rescue from dofetilide block), less the hit threshold, % at 10 µM; 310,000 compounds, 0.51% hits; CHO-hERG, FluxOR thallium flux, dofetilide IC70 present;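 active = activation above the mean of controls blocked by dofetilide plus 5 SD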;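 note: thallium influx through hERG after potassium depolarization seen as dye fluorescence rise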
Kir21 block = blocks the mouse Kir2.1 inward-rectifier potassium channel | HEK293-Kir2.1, FluxOR thallium flux fluorescence; active compounds read low | 310,000 compounds, 0.85% hits | P35561 | B-score at 10 µM;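 active = fluorescence ratio B-score at or below minus 3 SD of library scores, with starting-brightness B-score within 2 SD, cut at about -4.2 in these data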;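 note: channel flux triggered by added potassium and thallium sulfate stimulus; B-score of peak minus minimum fluorescence over baseline after thallium stimulus; more negative B-score means stronger Kir2.1 block with less thallium influx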
* = called active by the depositor; i = inactive; nt = no result shown. The list is not random: actives were taken first. Their share in the collection is about 3.7%.

SMILES	KCNK9 block	KCNQ1 inh	KCNK3 inh	KCNQ1 pot	hERG rescue	Kir21 block
c1ccc(C(c2ccccc2)N2CCN(c3ccc4ccccc4n3)CC2)cc1	-7.76*	i	i	i	-10.0	-1.33
CCCN(CCC)C(=S)NC1CC2C=CC1C2 (configuration not stated)	i	i	i	i	-16.1	-4.67*
Cc1nn(CC(=O)NC(C)C(C)C)c(C)c1S(=O)(=O)N1CCCCC1 (configuration not stated)	nt	nt	i	nt	nt	nt
O=C(Nc1ccc(CN2CCOCC2)cc1)c1cccc(-c2cc3ccccc3oc2=O)c1	i	i	i	i	-32.4	-1.48
O=S(=O)(c1ccc2ccccc2c1)N1CCN=C1SCc1cccnc1	i	i	i	i	-12.7	-5.02*
O=C1c2cccc3c([N+](=O)[O-])ccc(c23)C(=O)N1c1ccccn1	-6.59*	i	i	i	-13.6	-2.51
O=C1NN(c2ccccc2)C(=O)/C1=C\c1cccc(OC(=O)c2cccs2)c1	i	i	i	i	-3.5	0.12
CC(Oc1ccc(Cl)cc1Cl)C(=O)N(C)c1ccccc1 (configuration not stated)	i	i	i	i	-11.1	-6.38*
O=C(NC(=S)N1CCN(c2ccc(Cl)cc2[N+](=O)[O-])CC1)c1cccs1	i	i	i	20*	6.3*	-0.51
COc1ccc(S(=O)(=O)NC(C)C(=O)NCc2ccccn2)cc1Cl (configuration not stated)	i	i	i	i	-8.5	1.3
Cc1ccccc1OCCNc1cc(N2CCCCC2)ccc1[N+](=O)[O-]	-7.04*	i	i	i	-3.6	-0.36
COc1ccc(Cc2c(N)nc(C)nc2N)cc1	i	i	i	i	-14.3	0.18
COc1ccccc1/C=C(/C(=O)OCC(=O)NCc1ccccc1)c1ccccc1	-7.97*	7*	i	i	-11.9	0.13
Cc1c(C(=O)N2CCCCC2)c(S(=O)(=O)N2CCC(C)CC2)c(C)n1C	i	i	i	i	-4.0	-0.23
CN(CCCC(=O)O)c1ccc(N=Nc2ccc([N+](=O)[O-])cc2)cc1	i	i	i	i	-3.1	-0.13
Cc1sc2nc(SCC(=O)N(C)Cc3ccccc3)n(-c3ccccc3)c(=O)c2c1C	i	i	-8.72*	i	-9.7	0.3
CC(C)(C)c1cc(C(=O)NNC(=O)Nc2ccccc2)n(Cc2ccccc2)n1	i	i	i	i	-8.1	1.32
Nc1nc(N)c(N=Nc2ccc(C(=O)O)cc2)c(N)n1	i	i	i	11*	-6.5	0.05
O=C(COC(=O)COc1ccccc1F)NCCc1ccc(F)cc1	nt	nt	i	nt	nt	nt
O=C(CSc1nc2ccc(Nc3nc(N4CCCC4)nc(N4CCCC4)n3)cc2s1)NCc1ccco1	i	8*	i	i	-15.2	-2.08
COc1ccc(Oc2nc(-c3ccccc3)ncc2C(=O)O)cc1	i	i	i	i	-2.6	-0.02
O=C(CSc1nnc(-c2ccncc2)n1Cc1ccco1)N1c2ccccc2Sc2ccc(Cl)cc21	-6.64*	i	i	i	-6.4	-0.09
CN(C)CCN(C(=O)c1cccc2ccccc12)c1nc2cc3c(cc2s1)OCO3	i	6*	i	i	-21.4	2.06
CN(C(=O)COC(=O)c1ccc2ccccc2n1)C1CCCCC1	nt	nt	i	nt	nt	nt
Cc1ccccc1CSCC(=O)NCCSc1ccccn1	i	i	i	i	-12.9	0.33
SMILES	KCNK9 block	KCNQ1 inh	KCNK3 inh	KCNQ1 pot	hERG rescue	Kir21 block
N=c1n(CCN2CCCCC2)c2ccccc2n1CC(O)COc1ccccc1 (configuration not stated)	i	i	i	i	-4.8	-3.2
O=C(CSc1nnc(-c2cccnc2)n1Cc1ccco1)c1ccc(Br)cc1	i	i	i	i	-22.4	-5.94*
O=C(CN1CCOCC1)NNc1nc(-c2ccccc2)c2cc(Br)ccc2n1	i	7*	i	i	-1.6	0.37
CCOc1ccccc1NC(=O)CSc1nc2c(c(=O)n1C)SC(C)C2 (configuration not stated)	i	i	i	i	-3.0	-5.51*
COC(=O)c1sc(NC(=S)NC(=O)c2ccccc2C)nc1C	i	i	i	42*	24.7*	0.41
COc1cccc(OCCNc2cc(N3CCCCC3)ccc2[N+](=O)[O-])c1	-7.93*	i	i	i	-12.6	0.23
CCOC(=O)C[C@H]1c2cc(F)ccc2S(=O)(=O)N1c1ccccc1	i	i	i	i	-13.5	-5.03*
CCOC(=O)c1sc2nc(CSc3ccccc3)nc(N3CCC(C(N)=O)CC3)c2c1C	i	i	i	i	10.3*	-0.1
O=C(Nc1cccc(Cl)c1N1CCCC1)c1cccc(-c2cc3ccccc3oc2=O)c1	-7.07*	i	i	i	-8.5	-1.8
Cc1ccc(C2=NN(C(=O)CCCC(=O)O)C(c3ccc4c(c3)OCO4)C2)cc1 (configuration not stated)	i	i	i	i	5.5*	0.9
COc1ccc2nc(/N=C/c3c(C)[nH]n(-c4ccc(C)cc4C)c3=O)sc2c1	i	i	i	28*	56.3*	-0.41
COCCN(CCOC)c1nc(-c2ccccc2)nc2ccccc12	i	i	i	i	-22.4	-0.08
N#Cc1c[nH]n2c(=O)c3c(nc12)CCCC3	i	i	nt	i	5.4*	-0.12
Cc1c(Cl)cccc1NC(=O)COC(=O)Cn1cnc2c1c(=O)n(C)c(=O)n2C	nt	nt	i	nt	nt	nt
CCOc1cccc(=O)c2c(C)n(-c3ccc(C(=O)O)cc3)c(C)c12	i	i	i	i	4.8*	-0.41
COc1ccc(CCC(C)NCC(C)c2ccccc2)cc1 (configuration not stated)	i	i	i	i	-1.7	-4.44*
C=CCNC(=S)N(CC)c1cccc2ccccc12	i	i	i	i	-3.9	-5.32*
CC1CC(C)CN(CCOc2ccccc2-c2ccccc2)C1 (configuration not stated)	i	i	i	i	-11.4	-6.33*
COC(=O)c1sc(NC(=O)c2ccco2)nc1C	i	i	i	i	-4.5	-1.89
CCC(C)C(NS(=O)(=O)c1ccc(C)cc1)C(=O)O (configuration not stated)	i	i	i	i	-4.1	0.55
CC(=O)N1N=C(c2cccc([N+](=O)[O-])c2)OC1c1ccc(Br)cc1 (configuration not stated)	-6.97*	i	i	i	-5.2	0.8
O=C(CSc1nnc(-c2ccncc2)o1)Nc1cc(Cl)ccc1C(=O)O	nt	nt	i	nt	nt	nt
